From ChEMBL document CHEMBL1687919, “Design, synthesis, and structure-activity relationship of Trypanosoma brucei leucyl-tRNA synthetase inhibitors as antitrypanosomal agents” (J Med Chem, 2011)

Columns and labels:
[1] = Inhibition of Trypanosoma brucei TREU927 Leucyl-tRNA Synthetase expressed in Escherichia coli BL21 (DE3)-RIPL using [14C]Leu by scintillation counting
How it was run: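 Compound preincubated 20 min at 37 °C without ATP, then started with 4 mM ATP. After 15 min, TCA-precipitated on filters. Nine-point IC50 curves, sigmoidal fit, reference inhibitor per batch.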

[2] = test system: Trypanosoma brucei brucei; assay: Antitrypanosomal activity against bloodstream-form Trypanosoma brucei brucei 427 after 72 hrs; type: functional, organism-based; details: Trypanosoma brucei, 427, 72 h
How it was run: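 HMI-9 with 10% FBS, 10% Serum Plus and pen/strep; log-phase parasites at final 1.0 × 10^5/mL, 0.4% DMSO. Serially diluted compound, 72 h at 37 °C, 5% CO2, then resazurin for 2-4 h more. Fluorescence read at ex 544/em 590 nm. Triplicates averaged, IC50 from sigmoidal dose-response fit; suramin and pentamidine as positive controls.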

L929 = assay: Cytotoxicity against mouse L929 cells after 72 hrs; type: cell-based; details: L929, 72 h
How it was run: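 Fibroblasts grown in D-MEM with 10% FBS and pen/strep, kept subconfluent. Seeded from 1 × 10^4/mL suspension, attached overnight, medium replaced, serially diluted compound added from DMSO. Exposure 72 h at 37 °C, 5% CO2. Resazurin added for 3-4 h more, fluorescence read at ex 544/em 590 nm.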

| IC50 [2] [µM] | SMILES | IC50 [1] [µM] | IC50 (L929) [µg/mL] |
| --- | --- | --- | --- |
|  | CCCCOc1ccc2c(c1)B(O)OC2 | 54.3 |  |
|  | CC(C)Oc1ccc2c(c1)B(O)OC2 | 15.8 |  |
|  | COC(COc1ccc2c(c1)B(O)OC2)OC | 71.3 |  |
| 0.026 | N=C(N)c1ccc(OCCCCCOc2ccc(C(=N)N)cc2)cc1 [PENTAMIDINE] |  |  |
|  | CCCOc1ccc2c(c1)B(O)OC2 | 30.9 |  |
| 2.74 | CC(=O)C(Oc1ccc2c(c1)B(O)OC2)C(C)C (stereo not drawn) | 4.5 | > 10 |
|  | O=C(/C=C/c1cccc2c1B(O)OC2)c1ccccc1 | 412 |  |
|  | O=C(O)COc1ccc2c(c1)B(O)OC2 | > 100 |  |
|  | OB1OCc2ccc(OCc3ccccc3)cc21 | 30.6 |  |
|  | O=C(Nc1ccccc1)Oc1ccc2c(c1)B(O)OC2 | 43.1 |  |
|  | CCCC(Oc1ccc2c(c1)B(O)OC2)C(C)=O (stereo not drawn) | 31.4 |  |
|  | CCOC(=O)CCc1ccc2c(c1)B(O)OC2 | 16.7 |  |
|  | OB1OCc2ccc(Oc3ccc4ccccc4n3)cc21 | 63 |  |
|  | CC(C)(C)OC(=O)NCCOc1ccc2c(c1)B(O)OC2 | > 100 |  |
| 3 | CCOC(=O)C(C)Oc1ccc2c(c1)B(O)OC2 (stereo not drawn) | 2.8 | > 10 |
| 5.49 | CCOC(=O)C(C)(C)Oc1ccc2c(c1)B(O)OC2 | 2.1 | > 10 |
|  | CC(C)(C)NC(=O)COc1ccc2c(c1)B(O)OC2 | > 100 |  |
|  | CCNC(=O)COc1ccc2c(c1)B(O)OC2 | 77.7 |  |
|  | O=C(NC1CCCCC1)Oc1ccc2c(c1)B(O)OC2 | 32.3 |  |
| 2.61 | CC(C)(C)OC(=O)COc1ccc2c(c1)B(O)OC2 | 7.4 | > 10 |
|  | OB1OCc2ccc(OCc3ccccn3)cc21 | > 100 |  |
| 3.76 | CCC(Oc1ccc2c(c1)B(O)OC2)C(C)=O (stereo not drawn) | 3.5 | > 10 |
|  | COCCOc1ccc2c(c1)B(O)OC2 | > 100 |  |
| 0.37 | CC(=O)C(C)(C)Oc1ccc2c(c1)B(O)OC2 | 5 | > 10 |
|  | CCOc1ccc2c(c1)B(O)OC2 | 13 |  |

| IC50 [2] [µM] | SMILES | IC50 [1] [µM] | IC50 (L929) [µg/mL] |
| --- | --- | --- | --- |
|  | CCOC(=O)C(Oc1ccc2c(c1)B(O)OC2)c1ccccc1 (stereo not drawn) | 41.7 |  |
|  | O=C(/C=C/c1ccc2c(c1)B(O)OC2)c1ccccc1 | 209 |  |
|  | CCOC(=O)CCc1cccc2c1B(O)OC2 | > 1000 |  |
|  | OCCCc1cccc2c1B(O)OC2 | 541 |  |
|  | CCCC(=O)COc1ccc2c(c1)B(O)OC2 | 30.8 |  |
|  | CCC(=O)COc1ccc2c(c1)B(O)OC2 | 27.2 |  |
|  | O=C1c2ccccc2C(=O)N1CCCOc1ccc2c(c1)B(O)OC2 | > 100 |  |
| 1.22 | COC(=O)COc1ccc2c(c1)B(O)OC2 | 3.6 | > 10 |
|  | OCCCc1ccc2c(c1)B(O)OC2 | 688 |  |
| 12.9 | CCCC(=O)C(CC)Oc1ccc2c(c1)B(O)OC2 (stereo not drawn) | 2.9 | > 10 |
|  | OB1OCc2ccc(OCc3ccccc3F)cc21 | 25.6 |  |
| 0.005 | Cc1ccc(C(=O)Nc2ccc(S(=O)(=O)O)c3cc(S(=O)(=O)O)cc(S(=O)(=O)O)c23)cc1NC(=O)c1cccc(NC(=O)Nc2cccc(C(=O)Nc3cc(C(=O)Nc4ccc(S(=O)(=O)O)c5cc(S(=O)(=O)O)cc(S(=O)(=O)O)c45)ccc3C)c2)c1 [SURAMIN] |  |  |
| 2.09 | CC(=O)C(C)Oc1ccc2c(c1)B(O)OC2 (stereo not drawn) | 3.8 | > 10 |
|  | OB1OCc2ccc(OCC3CCCCC3)cc21 | > 100 |  |
|  | OB1OCc2ccccc21 [BENZOXABOROLE] | 22.1 |  |
|  | CCOC(=O)/C=C/c1cccc2c1B(O)OC2 | > 1000 |  |
|  | CC(C)CC(=O)COc1ccc2c(c1)B(O)OC2 | 67.6 |  |
|  | OB1OCc2ccc(O)cc21 | 30.9 |  |
| 11.3 | CCOC(=O)C(CC)Oc1ccc2c(c1)B(O)OC2 (stereo not drawn) | 1.6 | > 10 |
|  | O=CCOc1ccc2c(c1)B(O)OC2 | > 100 |  |
|  | CCC(O)C(C)Oc1ccc2c(c1)B(O)OC2 (stereo not drawn) | > 100 |  |
|  | CCOC(=O)/C=C/c1ccc2c(c1)B(O)OC2 | 578 |  |
| 0.72 | CCOC(=O)COc1ccc2c(c1)B(O)OC2 | 3.5 | > 10 |
| 8.25 | CCC(=O)C(C)Oc1ccc2c(c1)B(O)OC2 (stereo not drawn) | 2.5 | > 10 |
